For series [1], the system named is Mus musculus. As to the kind of experiment: Antiinflammatory activity in po dosed BALB/c mouse assessed as inhibition of LPS-induced TNFalpha release administered for 5 hrs before LPS challenge measured after 6.5 hrs post dose by ELISA. It is filed as functional, organism-based. The method, boiled down: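 BALB/c female mice, 6–8 weeks old, n = 7–8 per treatment. Compounds given by oral gavage at 30 and 100 mg/kg in PEG400/HCl/Tween80/water; controls received vehicle alone. Five hours later, E. coli O111:B4 LPS 50 µg/kg ip. Serum collected 90 min after LPS, TNF-α measured by ELISA. Drug exposure sampled 6.5 h post-dose. Mean ± standard error.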

Series [2] deals with Blood. As to the kind of experiment: Antiinflammatory activity in mouse whole blood assessed as inhibition of LPS-induced TNFalpha release treated for 5 mins before LPS challenge measured after 6 hrs by ELISA. The format is functional, tissue-based. On the technique in general: In an ELISA, binding on a coated surface is turned into a signal by an enzyme label.
Another series deals with Canis familiaris. In words: Metabolic stability in dog assessed as metabolite (S)-N-(1-(3-(5-amino-8-methyl-8H-imidazo[4,5-d]thiazolo[5,4-b]pyridin-2-yl)phenyl)ethyl)acetamide total AUC at 2 mg/kg, iv. More on the design: dose 2 mg/kg, route intravenous, time AUCmax. As to conditions: in vivo. It is filed as ADME, organism-based, Canis lupus familiaris.
The test system of a further series is Rattus norvegicus. In words: Metabolic stability in rat assessed as metabolite (S)-N-(1-(3-(5-amino-8-methyl-8H-imidazo[4,5-d]thiazolo[5,4-b]pyridin-2-yl)phenyl)ethyl)acetamide total AUC at 2 mg/kg, iv and 10 mg/kg, po. The format is ADME, organism-based. The conditions noted are these: in vivo.
The subject of series [3] is Mus musculus. In words: Metabolic stability in mouse assessed as metabolite (S)-N-(1-(3-(5-amino-8-methyl-8H-imidazo[4,5-d]thiazolo[5,4-b]pyridin-2-yl)phenyl)ethyl)acetamide total AUC at 2 mg/kg, iv and 10 mg/kg, po. It is filed as ADME, organism-based. As to conditions: in vivo.
In series [4] the test system is Blood. As to the kind of experiment: Antiinflammatory activity in human whole blood assessed as inhibition of LPS-induced TNFalpha release treated for 5 mins before LPS challenge measured after 6 hrs by ELISA. The format is functional, tissue-based.
In another series the test system is PBMC. As to the kind of experiment: Antiinflammatory activity in human PBMC assessed as inhibition of LPS-induced TNFalpha release treated for 5 mins before LPS challenge measured after 6 hrs by ELISA. It is filed as functional, cell-based. The method, boiled down: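 PBMCs purified from heparinized healthy-volunteer blood by Ficoll-Hypaque gradient and suspended at 5 × 10⁶/mL in RPMI with 10% FBS. Cells preincubated with compound (0.2% DMSO) for 5 min at room temperature. LPS added from a 200 ng/mL stock, then 6 h at 37 °C. Medium TNF-α measured by ELISA. IC50 by linear regression.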

Series [5] concerns the target T1, Inhibitor of nuclear factor kappa-B kinase subunit beta (Homo sapiens, UniProt O14920).
T1 sequence (O14920 whole entry): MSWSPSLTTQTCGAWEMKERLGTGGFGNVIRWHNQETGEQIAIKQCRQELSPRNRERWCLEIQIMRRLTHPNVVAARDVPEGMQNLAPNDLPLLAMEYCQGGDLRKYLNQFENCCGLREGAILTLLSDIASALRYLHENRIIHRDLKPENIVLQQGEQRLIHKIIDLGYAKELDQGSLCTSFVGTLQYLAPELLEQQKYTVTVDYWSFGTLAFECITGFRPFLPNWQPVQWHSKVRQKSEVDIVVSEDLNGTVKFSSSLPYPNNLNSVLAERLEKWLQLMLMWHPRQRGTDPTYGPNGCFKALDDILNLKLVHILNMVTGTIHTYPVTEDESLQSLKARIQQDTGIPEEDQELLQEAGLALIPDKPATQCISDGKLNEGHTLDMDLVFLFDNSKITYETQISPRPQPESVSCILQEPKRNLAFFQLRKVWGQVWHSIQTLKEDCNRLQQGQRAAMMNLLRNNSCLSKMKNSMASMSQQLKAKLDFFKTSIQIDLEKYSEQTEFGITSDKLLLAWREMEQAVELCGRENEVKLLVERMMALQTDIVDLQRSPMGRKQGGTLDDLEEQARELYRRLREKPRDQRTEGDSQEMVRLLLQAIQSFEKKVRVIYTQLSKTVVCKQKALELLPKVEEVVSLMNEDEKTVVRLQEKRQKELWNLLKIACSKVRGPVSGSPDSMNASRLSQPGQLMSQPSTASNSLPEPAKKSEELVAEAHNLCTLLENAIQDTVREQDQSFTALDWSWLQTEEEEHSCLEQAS
In words: Inhibition of IKK2. The method in brief:
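IKK-2 added at room temperature to 50 µg/mL GST-IκBα with ATP in 25 mM Tris·HCl, pH 7.5, containing MgCl₂, phosphate salts, NaCl, KCl, 1 mM DTT, 5% glycerol and BSA. Stopped after 60 min with 33 mM EDTA. Phospho-IκBα read by fluorescence-polarization competition between an anti-phospho-IκBα antibody and a fluorescein-labelled phosphopeptide.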

Series [6] concerns the target Serine/threonine-protein kinase 16 (Homo sapiens) (UniProt O75716). As to the kind of experiment: Residual activity at STK16 at 10 uM relative to control.
Series [7] concerns the target Death-associated protein kinase 2 (Homo sapiens) (UniProt Q9UIK4). As to the kind of experiment: Residual activity at DAPK2 at 10 uM relative to control.
The target in series [8] is T2, Inhibitor of nuclear factor kappa-B kinase subunit alpha (Homo sapiens, UniProt O15111).
T2 sequence (O15111 whole entry): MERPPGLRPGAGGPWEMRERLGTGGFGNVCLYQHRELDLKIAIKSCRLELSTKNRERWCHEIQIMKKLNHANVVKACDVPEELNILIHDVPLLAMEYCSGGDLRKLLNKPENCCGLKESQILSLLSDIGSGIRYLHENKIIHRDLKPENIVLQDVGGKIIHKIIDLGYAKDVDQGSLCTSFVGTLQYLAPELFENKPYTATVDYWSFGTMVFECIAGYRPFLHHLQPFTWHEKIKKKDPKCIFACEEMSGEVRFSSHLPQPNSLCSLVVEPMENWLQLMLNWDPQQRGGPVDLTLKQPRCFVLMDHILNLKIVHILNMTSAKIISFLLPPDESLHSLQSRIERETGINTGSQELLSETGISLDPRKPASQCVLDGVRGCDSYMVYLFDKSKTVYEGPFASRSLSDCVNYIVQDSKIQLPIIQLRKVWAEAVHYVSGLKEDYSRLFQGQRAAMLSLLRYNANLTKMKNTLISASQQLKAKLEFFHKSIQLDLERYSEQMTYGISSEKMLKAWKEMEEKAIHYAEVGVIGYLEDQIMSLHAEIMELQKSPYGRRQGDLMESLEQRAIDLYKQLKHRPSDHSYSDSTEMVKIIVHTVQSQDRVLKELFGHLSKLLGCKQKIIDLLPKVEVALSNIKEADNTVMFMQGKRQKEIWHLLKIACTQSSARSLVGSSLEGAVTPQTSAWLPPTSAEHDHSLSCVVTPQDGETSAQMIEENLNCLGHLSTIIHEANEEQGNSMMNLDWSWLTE
As to the kind of experiment: Inhibition of IKK1.

The nature of series [9]: Clearance in rat at 2 mg/kg, iv and 10 mg/kg, po. It is filed as ADME, organism-based. As to conditions: in vivo.
Series [10] can be described thus: Half life in rat at 2 mg/kg, iv and 10 mg/kg, po. The conditions noted are these: in vivo. The format is ADME, organism-based.

Usually IC50 stands for the concentration needed to halve the response being measured. The term residual activity denotes the share of the control activity or signal that is left under treatment. The low end stands for little activity left, the high end for much activity left. By half-life is commonly meant the time in which the quantity being followed falls by half. A lower half-life goes with fast loss.

Serine/threonine-protein kinase 16 (Homo sapiens), sequence (O75716 whole entry): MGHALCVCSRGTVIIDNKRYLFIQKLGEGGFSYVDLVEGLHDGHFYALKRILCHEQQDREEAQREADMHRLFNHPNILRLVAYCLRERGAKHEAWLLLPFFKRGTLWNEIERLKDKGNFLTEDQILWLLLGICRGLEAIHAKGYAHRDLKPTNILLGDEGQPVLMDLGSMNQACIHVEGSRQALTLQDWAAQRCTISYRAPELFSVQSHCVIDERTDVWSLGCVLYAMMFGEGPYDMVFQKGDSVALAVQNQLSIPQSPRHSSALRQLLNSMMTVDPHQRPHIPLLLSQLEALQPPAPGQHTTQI
Death-associated protein kinase 2 (Homo sapiens), sequence (Q9UIK4 whole entry, looked up): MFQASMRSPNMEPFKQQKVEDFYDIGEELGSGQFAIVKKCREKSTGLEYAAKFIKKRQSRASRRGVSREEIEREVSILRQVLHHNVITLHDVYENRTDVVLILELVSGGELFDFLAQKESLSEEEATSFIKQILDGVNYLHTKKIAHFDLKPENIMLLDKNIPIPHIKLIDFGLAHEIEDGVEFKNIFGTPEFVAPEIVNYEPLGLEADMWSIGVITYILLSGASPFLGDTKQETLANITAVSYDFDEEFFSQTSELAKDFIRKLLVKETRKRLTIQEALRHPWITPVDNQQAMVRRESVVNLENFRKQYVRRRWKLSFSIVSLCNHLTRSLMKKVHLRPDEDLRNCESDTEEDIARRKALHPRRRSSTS

In the case of `CC(=O)N[C@@H](C)c1cccc(-c2nc3c(nc(N)c4ncn(C)c43)s2)c1`, the inhibition entry in the series on Mus musculus [1] was “Dose-dependent effect”. For the same compound, the IC50 in the series with Blood [2] was found to be 1000 nM; in the series on Blood [4], 2000 nM; in the series on PBMC it was 290 nM; in series [5], 13 nM. Moreover, the AUC is 400 nM in the series with Canis familiaris, 2400 nM with Rattus norvegicus and 3.37 µM in the series with Mus musculus [3]. For the same compound, the residual activity in series [6] and in series [7] was less than 10% each time.

For `CC(=O)N[C@@H](C)c1cccc(-c2nc3c(nc(NCC(F)(F)F)c4ncn(C)c43)s2)c1`, the values for the IC50 (with PBMC; in [5]) were 1360 nM and 57 nM, respectively.

Consider `Cc1ccc2nc(NCCN)c3ncc(C)n3c2c1` [BMS-345541], for which, in the series on PBMC, the IC50 stood at 1000 nM.

Take `CNc1nc2sc(-c3cccc([C@H](C)NC(C)=O)c3)nc2c2c1ncn2C`: the IC50 came to 230 nM in series [8], 80 nM in the series on PBMC and 6 nM in [5].

Consider `CCNc1nc2sc(-c3cccc([C@H](C)NC(=O)C4CCN(C)CC4)c3)nc2c2c1ncn2C`, for which the clearance in series [9] was 130 mL/min/kg. Further, the values for the IC50 (with PBMC; in [5]) were 560 nM and 10 nM, respectively.

Turning to `CCNCC(=O)N[C@@H](C)c1cccc(-c2nc3c(nc(NCC)c4ncn(C)c43)s2)c1`, the values for the IC50 (with PBMC; in [5]) were 440 nM and 39 nM, respectively.

In the case of `CC(=O)NCc1cc(-c2cc3nc(NC4CC4)c4ncn(C)c4n3n2)ccc1F`, the IC50 with PBMC is 730 nM.

Take `CNc1nc2sc(-c3cccc(C(C)NC(C)=O)c3)nc2c2c1ncn2C` (stereo not given): the IC50 in series [8] was determined as 430 nM; with PBMC, 170 nM; in [5], 9 nM.

Take `CC(=O)N[C@@H](C)c1cccc(-c2nc3c(nc(N(C)C)c4ncn(C)c43)s2)c1`: the IC50 with PBMC stood at 990 nM; in series [5], 100 nM.

In series [9], `CCNc1nc2sc(-c3cccc([C@H](C)NC(=O)c4cccc(S(C)(=O)=O)c4)c3)nc2c2c1ncn2C` displayed a clearance of 5.1 mL/min/kg. Moreover, in series [10], the half-life is 1.5 h. For the same compound, the IC50 in the series with PBMC was 220 nM; in series [5] it was 41 nM.

For the compound `CC(=O)N[C@@H](C)c1cccc(-c2nc3c(nc(NCCN)c4ncn(C)c43)s2)c1`, the IC50 with PBMC amounted to 4890 nM; in [5], 49 nM.

Take `CC(=O)N[C@@H](C)c1cccc(-c2nc3c(nc(NC(=O)N(C)C)c4ncn(C)c43)s2)c1`: in series [5], the 50% inhibitory concentration (IC50) turned out to be 130 nM.

In turn, `CCNc1nc2sc(-c3cccc([C@H](C)NC(=O)c4cc(C)on4)c3)nc2c2c1ncn2C` had a clearance in series [9] of 2.8 mL/min/kg. The compound further had a half-life in [10] of 2.8 h. Further, the IC50 worked out at 940 nM in the series with PBMC and 78 nM in series [5].

Consider `COc1nc2sc(-c3cccc([C@H](C)NC(C)=O)c3)nc2c2c1ncn2C`, for which the IC50 in the series on PBMC is more than 10000 nM; in [5] it was more than 500 nM.

Regarding `CNc1nc2sc(-c3cccc([C@@H](C)NC(C)=O)c3)nc2c2c1ncn2C`, the IC50 was 560 nM with PBMC and 28 nM in series [5].

In series [9], `CCNc1nc2sc(-c3cccc([C@H](C)NC(=O)C4(C)CC4)c3)nc2c2c1ncn2C` displayed a clearance of 7.5 mL/min/kg. The half-life in series [10] was 2 h. Also, the IC50 in the series on PBMC came out at 440 nM; in series [5], 34 nM.

Consider `CNc1nc2sc(-c3ccc(CNC(C)=O)cc3)nc2c2c1ncn2C`, for which the IC50 with PBMC turned out to be 530 nM; in series [5], 60 nM.

`CCNc1nc2sc(-c3cccc([C@H](C)NC(=O)C4CCNCC4)c3)nc2c2c1ncn2C` displayed a clearance in series [9] of 3 mL/min/kg. The half-life in series [10] was 2.9 h. Moreover, the IC50 in the series with PBMC came to 290 nM; in series [5], 20 nM.

With `CCNc1nc2sc(-c3cccc([C@@H](C)NC(C)=O)c3)nc2c2c1ncn2C`, the IC50 turned out to be 700 nM in the series with PBMC and 55 nM in [5].

Take `CCNc1nc2sc(-c3cccc(C(C)(C)NC(C)=O)c3)nc2c2c1ncn2C`: the IC50 in the series with PBMC was determined as 400 nM; in [5], 36 nM.

For `CCNc1nc2sc(-c3cccc([C@H](C)NC(=O)CNC(C)=O)c3)nc2c2c1ncn2C`, the IC50 amounted to 480 nM in the series with PBMC and 27 nM in series [5].

As for `CCNc1nc2sc(-c3cccc([C@H](C)NC(=O)COCC)c3)nc2c2c1ncn2C`, the values for the IC50 (in the series on PBMC; in [5]) were 600 nM and 16 nM, respectively.

(Values after ChEMBL document CHEMBL1641407, “Imidazo[4,5-d]thiazolo[5,4-b]pyridine based inhibitors of IKK2: synthesis, SAR, PK/PD and activity in a preclinical model of rheumatoid arthritis” (Bioorg Med Chem Lett, 2011).)
